According to ChEMBL document CHEMBL4706621, “An attempt to chemically state the cross-talk between monomers of COX homodimers by double/hybrid inhibitors mofezolac-spacer-mofezolac and mofezolac-spacer-arachidonic acid” (Eur J Med Chem, 2021):

Assays:
[1] = target: T1, Prostaglandin G/H synthase 2 (Homo sapiens, UniProt P35354); experiment: Inhibition of human COX-2 assessed as peroxidase activity using arachidonic acid as substrate by colorimetric method
T1 sequence (P35354 whole entry): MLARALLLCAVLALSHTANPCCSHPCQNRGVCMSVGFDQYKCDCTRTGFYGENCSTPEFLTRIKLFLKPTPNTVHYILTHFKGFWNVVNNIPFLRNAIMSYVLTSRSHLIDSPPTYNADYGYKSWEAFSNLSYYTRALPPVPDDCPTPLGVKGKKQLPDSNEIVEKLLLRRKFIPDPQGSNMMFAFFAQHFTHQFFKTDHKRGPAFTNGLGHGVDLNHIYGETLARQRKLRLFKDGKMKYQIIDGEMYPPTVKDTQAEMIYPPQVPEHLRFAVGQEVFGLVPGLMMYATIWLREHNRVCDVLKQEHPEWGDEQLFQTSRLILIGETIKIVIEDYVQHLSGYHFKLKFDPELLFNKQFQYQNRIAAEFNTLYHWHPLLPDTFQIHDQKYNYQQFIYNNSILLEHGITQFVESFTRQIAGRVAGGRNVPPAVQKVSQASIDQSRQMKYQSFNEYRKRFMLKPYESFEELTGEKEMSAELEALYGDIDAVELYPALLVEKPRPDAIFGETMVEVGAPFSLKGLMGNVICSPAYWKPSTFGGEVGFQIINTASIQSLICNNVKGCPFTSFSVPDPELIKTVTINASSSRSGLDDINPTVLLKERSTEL
How it was run: (§1)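 Colorimetric COX inhibitor screening kit measuring cyclooxygenase peroxidase activity on arachidonic acid substrate, read as oxidized TMPD at 590 nm. Compound stocks are made in DMSO. IC50 is the mean of at least three independent measurements. Percent inhibition is taken at the highest final inhibitor concentration, 50 µM.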

[2] = Selectivity index, ratio of IC50 for human COX-2 to IC50 for ovine COX-1
How it was run: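 Selectivity index is calculated as COX-2 IC50 divided by COX-1 IC50, each taken from the colorimetric TMPD peroxidase assay with arachidonic acid substrate.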

[3] = target: T2, Prostaglandin G/H synthase 1 (Ovis aries) (UniProt P05979); experiment: Inhibition of ovine COX-1 assessed as peroxidase activity using arachidonic acid as substrate at 50 uM by colorimetric method; how it was run: as §1
T2 sequence (whole entry): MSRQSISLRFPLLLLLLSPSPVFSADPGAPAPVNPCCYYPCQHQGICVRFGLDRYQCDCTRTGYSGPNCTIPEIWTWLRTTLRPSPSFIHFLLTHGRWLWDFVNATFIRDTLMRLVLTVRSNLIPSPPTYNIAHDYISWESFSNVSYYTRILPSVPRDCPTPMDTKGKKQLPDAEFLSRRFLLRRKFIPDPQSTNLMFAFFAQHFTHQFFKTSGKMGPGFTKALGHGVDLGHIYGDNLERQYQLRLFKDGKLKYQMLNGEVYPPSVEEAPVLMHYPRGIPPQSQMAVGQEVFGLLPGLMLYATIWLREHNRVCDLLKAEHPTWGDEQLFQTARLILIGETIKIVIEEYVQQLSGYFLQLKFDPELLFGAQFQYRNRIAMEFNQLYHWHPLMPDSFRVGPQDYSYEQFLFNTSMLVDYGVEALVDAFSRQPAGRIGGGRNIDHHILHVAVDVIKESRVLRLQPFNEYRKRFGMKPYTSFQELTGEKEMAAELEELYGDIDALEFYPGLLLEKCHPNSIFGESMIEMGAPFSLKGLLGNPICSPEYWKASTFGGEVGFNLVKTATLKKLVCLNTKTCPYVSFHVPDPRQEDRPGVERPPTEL

[4] = target: T3, Prostaglandin G/H synthase 1 (Ovis aries, UniProt P05979); experiment: Inhibition of ovine COX-1 assessed as peroxidase activity using arachidonic acid as substrate by colorimetric method; how it was run: as §1
T3 sequence (P05979 whole entry): T2 sequence (whole entry)

[5] = target: T4, Prostaglandin G/H synthase 2 (Homo sapiens) (UniProt P35354); experiment: Inhibition of human COX-2 assessed as peroxidase activity using arachidonic acid as substrate at 50 uM by colorimetric method; how it was run: as §1
T4 sequence (whole entry): T1 sequence (P35354 whole entry)

[6] = Mutagenicity in Escherichia coli PQ37 at 10 to 500 uM by SOS-chromotest; assay type: toxicity; conditions: dose 10-500 µM
How it was run: (§2)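 SOS chromotest spot assay with E. coli PQ35 and PQ37. An overnight culture is diluted in LB and grown at 37 °C to 2×10^8 bacteria/mL. Then 0.1 mL is mixed in top agar and poured on M63 plates. 10 µL of compound in DMSO (10, 100 or 500 µM) is spotted centrally and plates are incubated overnight at 37 °C. A blue ring around the inhibition zone indicates genotoxicity. Run in triplicate with 4-NQO as positive control.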

Vero [7] = experiment: Cytotoxicity against African green monkey Vero cells at 10 uM measured after 48 hrs by MTT assay relative to control; assay type: cell-based; conditions: chlorocebus sabaeus
How it was run: (§3)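 Vero cells grown at 37 °C in 5% CO2 in medium with 10% inactivated FBS. Cells seeded at 3.2×10^4 per well and grown 24 h, then exposed to compounds for 48 h (n = 4). Control is DMEM with 10% FBS and 1% DMSO. MTT (2.5 mg/mL solution) is added for 3 h, formazan is dissolved in DMSO and absorbance is read at 570 nm. Viability is given as % of untreated cells, mean ± SD.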

Plasma [8] = experiment: Anticoagulant activity in human plasma assessed as prothrombin time at 100 uM; assay type: functional
How it was run: (§4)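 Human platelet-poor plasma from whole blood (n=3) by differential centrifugation, run on a coagulation analyzer. Compounds at 100 µM incubated with plasma 15 min at room temperature, then 2 min at 37 °C. For aPTT, cephalin is added for 2 min and clotting is started with 0.025 M CaCl2. For PT, PBS is added for 3 min and clotting is started with calcium thromboplastin. Clotting time is read in seconds at 37 °C. Negative control is 1% DMSO; positive control is 100 µM rivaroxaban.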

[9] = Hemolytic activity against human erythrocytes assessed as hemolysis incubated for 3 hrs by spectrophotometric analysis relative to control; assay type: ADME, cell-based, Erythrocyte; conditions: read-out: Activity
How it was run: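 Citrated human blood (n=3) centrifuged at 2500 rpm for 15 min. The erythrocyte pellet is washed three times and resuspended in PBS pH 7.4. Compounds are incubated with the erythrocytes for 3 h at 37 °C. After centrifugation, released hemoglobin is read at 540 nm. Controls are 1% DMSO (negative) and 1% Triton X-100 (positive). Below 10% counts as non-hemolytic.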

[10] = Genotoxicity in Salmonella typhimurium TA98 at 10 to 500 uM by AMES test; assay type: toxicity; conditions: salmonella enterica subsp. enterica serovar typhimurium, dose 10-500 µM
How it was run: (§5)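 Ames reverse mutation to histidine prototrophy using S. typhimurium TA97, TA98, TA100 and TA102. Compounds are dissolved in DMSO and tested at 10, 100 and 500 µM.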

Vero [11] = experiment: Cytotoxicity against African green monkey Vero cells at 100 uM measured after 48 hrs by MTT assay relative to control; assay type: cell-based; conditions: chlorocebus sabaeus; how it was run: as §3
[12] = Genotoxicity in Salmonella typhimurium TA97 at 10 to 500 uM by AMES test; assay type: toxicity; conditions: salmonella enterica subsp. enterica serovar typhimurium, dose 10-500 µM; how it was run: as §5
Plasma [13] = experiment: Antiplatelet activity in human platelet-rich plasma assessed as inhibition of arachidonic acid-induced platelet aggregation by turbidimetric method; assay type: functional
How it was run: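 Platelet-rich and platelet-poor plasma prepared from human whole blood (n=3) by differential centrifugation. Compounds pre-incubated in PRP for 2 min, then aggregation is induced with 500 µM arachidonic acid and followed turbidimetrically in an aggregometer. IC50 is determined from several concentrations, in triplicate. Acetylsalicylic acid is the positive control; 1% DMSO vehicle is the negative control.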

[14] = Genotoxicity in Salmonella typhimurium TA102 at 10 to 500 uM by AMES test; assay type: toxicity; conditions: salmonella enterica subsp. enterica serovar typhimurium, dose 10-500 µM; how it was run: as §5
[15] = Genotoxicity in Salmonella typhimurium TA100 at 10 to 500 uM by AMES test; assay type: toxicity; conditions: salmonella enterica subsp. enterica serovar typhimurium, dose 10-500 µM; how it was run: as §5
Plasma [16] = experiment: Anticoagulant activity in human plasma assessed as activated partial thromboplastin time at 100 uM; assay type: functional; how it was run: as §4
[17] = Mutagenicity in Escherichia coli PQ35 at 10 to 500 uM by SOS-chromotest; assay type: toxicity; conditions: dose 10-500 µM; how it was run: as §2

Row | Compound | IC50 [1] [µM] | Ratio IC50 [2] | inhibition [3] [%] | IC50 [4] [µM] | inhibition [5] [%] | IC50 (Plasma [13]) [µM] | Activity [6] | Activity (Vero [7]) [%] | PT (Plasma [8]) [s] | hemolysis at 3 h [9] [%] | Activity [10] | Activity (Vero [11]) [%] | Activity [12] | Activity [14] | Activity [15] | APTT (Plasma [16]) [s] | Activity [17]
1 | COc1ccc(-c2noc(CC(=O)Nc3ccc(NC(=O)Cc4onc(-c5ccc(OC)cc5)c4-c4ccc(OC)cc4)cc3)c2-c2ccc(OC)cc2)cc1 | > 50 | > 333 | 85 | 0.15 | – | 0.91 | Non-Toxic | 98 | 15.5 | 0 | Non-Toxic | 97 | Non-Toxic | Non-Toxic | Non-Toxic | 47.5 | Non-Toxic
2 | COc1ccc(-c2noc(CC(=O)Nc3ccc(-c4ccc(NC(=O)Cc5onc(-c6ccc(OC)cc6)c5-c5ccc(OC)cc5)cc4)cc3)c2-c2ccc(OC)cc2)cc1 | > 50 | > 625 | 73 | 0.08 | – | 0.44 | Non-Toxic | 100 | 15.1 | 0 | Non-Toxic | 92 | Non-Toxic | Non-Toxic | Non-Toxic | 46.5 | Non-Toxic
3 | COc1ccc(-c2noc(CC(=O)NCc3ccc(CNC(=O)Cc4onc(-c5ccc(OC)cc5)c4-c4ccc(OC)cc4)cc3)c2-c2ccc(OC)cc2)cc1 | > 50 | – | – | > 50 | – | – | – | – | – | – | – | – | – | – | – | – | –
4 | COc1ccc(-c2noc(CC(=O)NCCCCCCNC(=O)Cc3onc(-c4ccc(OC)cc4)c3-c3ccc(OC)cc3)c2-c2ccc(OC)cc2)cc1 | > 50 | > 5.5 | 50 | 9 | – | – | – | – | – | – | – | – | – | – | – | – | –
5 | COc1ccc(-c2noc(CC(=O)NCCCCNC(=O)Cc3onc(-c4ccc(OC)cc4)c3-c3ccc(OC)cc3)c2-c2ccc(OC)cc2)cc1 | > 50 | > 9 | 74 | 5.5 | – | – | – | – | – | – | – | – | – | – | – | – | –
6 | CC(=O)Oc1ccccc1C(=O)O [ASPIRIN] | – | – | – | – | – | 1.11 | Non-Toxic | 100 | 14.6 | 0 | Non-Toxic | 95 | Non-Toxic | Non-Toxic | Non-Toxic | 50.3 | Non-Toxic
7 | CCCCC/C=C\C/C=C\C/C=C\C/C=C\CCCC(=O)Nc1ccc(NC(=O)Cc2onc(-c3ccc(OC)cc3)c2-c2ccc(OC)cc2)cc1 | > 50 | – | 66 | 0.05 | – | 0.61 | – | 93 | 15.3 | 0 | – | 79 | – | – | – | 55.6 | –
8 | COc1ccc(-c2noc(CC(=O)O)c2-c2ccc(OC)cc2)cc1 [MOFEZOLAC] | – | – | – | – | – | 0.45 | Non-Toxic | 97 | 14.2 | 0 | Non-Toxic | 91 | Non-Toxic | Non-Toxic | Non-Toxic | 50.8 | Non-Toxic

More lines, main results first:

Row | IC50 [1] [µM] | Ratio IC50 [2] | inhibition [3] [%] | IC50 [4] [µM] | inhibition [5] [%] | IC50 (Plasma [13]) [µM] | Compound | Activity [6] | Activity (Vero [7]) [%] | PT (Plasma [8]) [s] | hemolysis at 3 h [9] [%] | Activity [10] | Activity (Vero [11]) [%] | Activity [12] | Activity [14] | Activity [15] | APTT (Plasma [16]) [s] | Activity [17]
9 | 0.5 | 0.02 | 74 | 24 | 79 | – | COc1ccc(-c2noc(CC(=O)Nc3ccc(N)cc3)c2-c2ccc(OC)cc2)cc1 | – | – | – | – | – | – | – | – | – | – | –
10 | 0.8 | 0.05 | 57 | – | 61 | – | CCCCC/C=C\C/C=C\C/C=C\C/C=C\CCCC(=O)NCCCCNC(=O)Cc1onc(-c2ccc(OC)cc2)c1-c1ccc(OC)cc1 | – | – | – | – | – | – | – | – | – | – | –
11 | 3.5 | 3.7 | 100 | 0.95 | 51 | – | COc1ccc(-c2noc(CC(=O)NCCCCN)c2-c2ccc(OC)cc2)cc1 | – | – | – | – | – | – | – | – | – | – | –
12 | > 50 | > 7 | 40 | 7.1 | – | – | COc1ccc(-c2noc(CC(=O)NCCCCCCCCCCCCNC(=O)Cc3onc(-c4ccc(OC)cc4)c3-c3ccc(OC)cc3)c2-c2ccc(OC)cc2)cc1 | – | – | – | – | – | – | – | – | – | – | –
13 | 0.09 | 0.005 | 50 | 17 | 60 | 0.76 | CCCCC/C=C\C/C=C\C/C=C\C/C=C\CCCC(=O)Nc1ccc(-c2ccc(NC(=O)Cc3onc(-c4ccc(OC)cc4)c3-c3ccc(OC)cc3)cc2)cc1 | Non-Toxic | 94 | 14.6 | 0.14 | Non-Toxic | 84 | Non-Toxic | Non-Toxic | Non-Toxic | 48 | Non-Toxic
14 | 0.3 | 4 | 85 | 0.075 | 71 | – | COc1ccc(-c2noc(CC(=O)Nc3ccc(-c4ccc(N)cc4)cc3)c2-c2ccc(OC)cc2)cc1 | – | – | – | – | – | – | – | – | – | – | –
15 | 0.12 | 9 | 75 | 0.013 | 45 | – | COc1ccc(-c2noc(CC(=O)NCCNC(=O)Cc3onc(-c4ccc(OC)cc4)c3-c3ccc(OC)cc3)c2-c2ccc(OC)cc2)cc1 | – | – | – | – | – | – | – | – | – | – | –
